F508del corr: correctors of CFTR F508del function in bronchial epithelial cells | 350,000 compounds, 0.36% hits | CFBE cells, YFP halide quenching; stimulated with forskolin plus potentiator P3; % fluorescence drop versus neutral controls | activity (quench increase), % at 7.58 µM;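 active = mean added fluorescence quench of at least 8% versus neutral control, with both replicates also reaching 8%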;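 note: cells transiently co-express mutant CFTR-F508del with the halide-sensitive YFP; corrector assay measuring rescue of mutant channel to the surface after 24 h compound exposure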
DNMT1 block: DNMT1 (human) enzyme inhibition | P26358 | DNMT1 molecular beacon, Hinp1I cleavage, fluorescence | inhibition (reported as % activation of signal), % at 10 µM | 360,000 compounds, 0.83% hits; in the data active = inhibition above about 50%
Scp-1 inhibitor: inhibitors of human Scp-1 phosphatase | Q9GZU7 | Recombinant Scp1, phosphopeptide, malachite green phosphate absorbance | 340,000 compounds, 0.88% hits | inhibition, % at 20 µM;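 active = inhibition above about 50% at 20 µM, limit read from the data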;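 note: plate controls were DMSO wells with enzyme for no effect and wells lacking enzyme for full effect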
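Test system: SCP-1 phosphatase catalytic domain, residues 76-261; measured by: colorimetric phosphate reagent with accelerator and stabiliser, absorbance at 630 nm; timing: enzyme reaction 45 min at room temperature, colour 5 min, stabilisation 30 min; also added: Phosphorylated 17-residue peptide substrate; compound dosing: one concentration, 20 µM, with 1.0% DMSO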
LMPTP inh: LMPTP (human) inhibition; recombinant LMPTP-A, OMFP fluorogenic substrate, fluorescence intensity; inhibition, % at 20 µM; 360,000 compounds, 0.22% hits;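 active = compounds that cut the enzyme signal by at least half of the control window in the single-dose screen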;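 note: plate controls were DMSO wells with enzyme plus substrate for no effect and substrate without enzyme for full effect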
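Test system – LMPTP-A phosphatase enzyme · Quantity – 0.625 nM LMPTP-A final · Reagent – OMFP substrate, 400 µM final · Dosing – one test concentration per compound, 20 µM, with 3% DMSO overall · Timing – 50 min enzyme reaction at room temperature, protected from light · Detection – fluorescence intensity · Controls – substrate-only low control, DMSO enzyme-plus-substrate high control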
SUMO1-SIM PPI: modulators of human SUMO1-mediated protein-protein interactions; SUMO1 binding to a labelled peptide, TR-FRET, 1 h; inhibition, % at 20 µM; 360,000 compounds, 0.33% hits; P63165; AID 602429; in the data active = inhibition above about 37%
STEP block: blocks human striatal-enriched tyrosine phosphatase | P54829 | inhibition, % at 20 µM | 360,000 compounds, 0.25% hits | AID 588621 | recombinant STEP, OMFP fluorogenic substrate, fluorescence;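 active = inhibition at 20 µM, scaled per plate between control wells, above about 37%, limit read from the data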;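 note: 0% = DMSO with enzyme and substrate and 100% = substrate only without enzyme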
Target sequence (P54829 whole entry, looked up): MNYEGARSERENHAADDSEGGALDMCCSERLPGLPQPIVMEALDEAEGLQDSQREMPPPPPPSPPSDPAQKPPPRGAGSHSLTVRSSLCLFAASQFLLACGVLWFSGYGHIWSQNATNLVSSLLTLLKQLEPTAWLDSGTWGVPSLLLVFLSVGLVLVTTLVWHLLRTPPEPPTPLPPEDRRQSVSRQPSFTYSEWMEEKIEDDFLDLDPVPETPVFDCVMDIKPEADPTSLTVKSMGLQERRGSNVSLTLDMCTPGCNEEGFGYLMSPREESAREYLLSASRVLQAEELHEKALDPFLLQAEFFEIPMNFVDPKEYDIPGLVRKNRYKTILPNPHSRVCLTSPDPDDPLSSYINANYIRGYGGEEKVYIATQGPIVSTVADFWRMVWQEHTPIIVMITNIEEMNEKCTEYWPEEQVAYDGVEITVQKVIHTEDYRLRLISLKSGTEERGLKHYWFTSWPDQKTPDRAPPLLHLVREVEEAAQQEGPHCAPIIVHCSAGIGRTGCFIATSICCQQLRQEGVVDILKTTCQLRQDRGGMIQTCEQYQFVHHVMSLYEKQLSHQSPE
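material = STEP tyrosine phosphatase | reagent = fluorogenic phosphatase substrate OMFP at 25 µM final | doses = single compound dose of 20 µM, 1% DMSO final | schedule = 20 min reaction, room temperature, in the dark | measured by = fluorescence, 480/540 nm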
DNMT1 interf DR: counter-screen for DNMT1 inhibitors: spectral interference, dose response; molecular beacon fluorescence; 200 tested, under 10 active; shares compounds with DNMT1 block; IC50, µM; AID 602382; call rule not given here
DNMT1 inh conf: confirmation of human DNMT1 inhibitors; shares compounds with DNMT1 block; DNMT1 molecular beacon HinP1I cleavage, fluorescence; inhibition, % at 10 µM; 2,300 compounds, 8% hits; AID 602385;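 active = average inhibition of at least 30% in the single-concentration confirmation test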
Beacon interf: shows spectral interference in the DNMT1 beacon assay | activation (fluorescence interference), % at 10 µM | DNMT1 molecular beacon spectral interference counterscreen, fluorescence 485/520 | AID 602387 | 2,300 compounds, 1% hits | shares compounds with DNMT1 block;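 active = activation of at least 30% at 10 µM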;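 note: DNMT1 catalytic domain with a HinP1I cleavage step and a FAM/dabcyl DNA beacon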
* hit, by the source's call; . = no result shown. A selection: hits, their analogues and other compounds. The true share with any hit is near 1.6%.

SMILES	F508del corr	DNMT1 block	Scp-1 inhibitor	LMPTP inh	SUMO1-SIM PPI	STEP block	DNMT1 inh conf	Beacon interf	others
CC(=O)NC[C@@H]1[C@@H](c2ccccc2)[C@H](CO)N1C(=O)Cc1cccnc1	0	.	.	.	.	.	.	.
Cc1cc(Br)cn2c(Cc3ccsc3)c(-c3ccco3)nc12	5	52*	.	6	8	1	3	2
O=C(C[C@@H]1CC[C@H]2[C@@H](COC[C@H](O)CN2C(=O)Nc2ccc(Cl)cc2)O1)NCC1CCCCC1	3	.	.	.	.	.	.	.
O=c1oc2c(O)cccc2cc1-c1nc2ccccc2[nH]1	1	63*	9	66*	-4	3	15	20
CC(=O)NC12CC3CC(C1)CC(C(=O)OCC(=O)c1cc(C)n(C)c1C)(C3)C2	-2	51*	-3	-1	0	2	3	2
C=CC[C@@H](CC(=O)N[C@@H](CO)Cc1ccccc1)C(=O)NC[C@@H](OC(=O)[C@@H](CC=C)Cc1ccc(F)cc1)c1ccccc1	-3	66*	1	-5	3	1	2	4
O=C(COC(=O)c1ccccc1Cl)NCc1ccco1	2	85*	40	12	6	3	10	5
CCCCCn1c(N)c(-c2nc3ccccc3o2)c2c([N+](=O)[O-])nn(CC)c(=O)c21	.	95*	102*	56*	11	38	2	1
c1ccc(Cn2c(SCc3nc4ccccc4s3)nnc2-c2ccco2)cc1	.	104*	26	37	37	11	1	6
Cc1ccc(S(=O)(=O)N(C)C[C@H]2Oc3c(NS(=O)(=O)c4ccccc4)cccc3C(=O)N([C@@H](C)CO)C[C@H]2C)cc1	-1	.	.	.	.	.	.	.
COc1cc2c(cc1NC(=O)CSc1ccc(C)cc1)oc1ccccc12	0	-10	-6	4	-2	1	.	.
O=C(NCCO)c1ccc2nc(-c3ccco3)c(-c3ccco3)nc2c1	.	58*	31	6	44*	6	3	2
CO[C@@H]1CN(C)C(=O)c2cc(NS(=O)(=O)c3ccc(Cl)cc3)ccc2OC[C@@H](C)NC[C@@H]1C	-3	.	.	.	.	.	.	.
CCN(C(=O)COC(=O)c1cc2c(s1)CCC(C)C2)c1c(N)n(Cc2ccccc2)c(=O)[nH]c1=O (stereo not drawn)	3	15	24	0	-3	0	.	.
COc1ccc(CNC(=O)c2noc3c2CCCCC3)cc1	.	2	-11	-1	4	-4	.	.
COc1ccccc1CNC(=O)/C=C/c1ccc(Br)o1	-4	91*	-1	46	72*	5	5	-1
Cc1ccccc1-c1cnc2c(c1)C(=O)N([C@@H](C)CO)C[C@H](C)[C@H](CN(C)Cc1ccncc1)O2	0	.	.	.	.	.	.	.
Cc1oc(-c2ccc(Cl)cc2)cc1-c1nn2c(-c3ccoc3C)nnc2s1	.	93*	45	8	20	-1	5	1
Cc1ccc(OCC(=O)NNC(=O)CSc2ncnc3sc(C)c(C)c23)cc1	1	54*	-1	2	-8	-1	3	5
C[C@@H]1CCCCO[C@@H](CN(C)C(=O)Nc2ccccc2)[C@H](C)CN([C@@H](C)CO)C(=O)c2cc(NC(=O)CCCN(C)C)ccc2O1	0	.	.	.	.	.	.	.
O=C(c1cccc(F)c1)N1CC2(C1)[C@H](c1ccccc1)[C@H](CO)N2C(=O)C1CC1	4	.	.	.	.	.	.	.
CCCNC(=O)N1CC2(C1)[C@H](c1ccccc1)[C@@H](CO)N2C(=O)C1CCC1	-4	.	.	.	.	.	.	.
C=C(C)C(=O)Nc1cccc(C2=NOC3(C2)C[C@@H](C(N)=O)N(C(=O)/C=C/C=C/C)C3)c1 (stereo partly drawn)	2	105*	75*	0	105*	11	90*	-3	DNMT1 interf DR=>99

Screening results as filed in PubChem BioAssay.
